Measured values as given in ChEMBL document CHEMBL5038664, “Thieno[2,3-d]pyrimidine-Based Positive Allosteric Modulators of Human Mas-Related G Protein-Coupled Receptor X1 (MRGPRX1)” (J Med Chem, 2022).
The source made the active and inactive calls. The calls are words filed in the database; no cut-off is given here.

Columns and labels:
[1] = Metabolic stability in mouse microsome assessed as compound remaining measured after 60 min in presence of NADPH regenerating system by LC-MS/MS analysis; format: ADME, Liver; settings: microsomes, 1 h
[2] = Acute toxicity in mouse expressing MRGPRX1 assessed as impaired exploratory activity at 100 mg/kg, po by open field test; format: organism-based; settings: in vivo
Procedure, shortened: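 Naïve humanized MRGPRX1 mice were dosed at 100 mg/kg po, with vehicle-treated mice as a parallel group. Exploratory performance in an open field test was compared with each animal's pre-drug values.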

[3] = Metabolic stability in mouse microsome assessed as compound remaining measured after 30 min in presence of NADPH regenerating system by LC-MS/MS analysis; format: ADME, Liver; settings: microsomes, 0.5 h
[4] = Acute toxicity in mouse expressing MRGPRX1 at 100 mg/kg, po measured upto 1.5 hrs by rotarod test; format: organism-based; settings: in vivo
Procedure, shortened: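 Motor coordination was measured by rotarod in naïve humanized MRGPRX1 mice after 100 mg/kg po. Performance was compared with a vehicle-treated group and with pre-treatment values.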

[5] = Ratio of AUClast in CD1 mouse brain to plasma at 100 mg/kg, po measured upto 6 hrs by LC-MS/MS analysis; format: ADME, organism-based
Procedure, shortened: (§1)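 Male CD-1 mice (25–30 g, n=3 per time point) dosed 100 mg/kg by oral gavage in 5% dimethylacetamide/10% Cremophor EL/10% Tween80/25% PEG400/50% water. Killed at 0.25–6 h; cardiac-puncture plasma, brain and spinal cord collected. Acetonitrile extraction with losartan internal standard, LC/MS/MS; calibration 0.01–10 nmol/mL, 1/x weighting. Tissue-to-plasma ratios by AUC.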

Mus musculus [6] = experiment: Analgesic activity in mouse model of sciatic nerve chronic constriction injury-induced neuropathic pain assessed as increase in contralateral paw withdrawal latency at 100 mg/kg, po measured at 1 and 2 hrs on day 12 post injury by Hargreaves test; format: functional, organism-based; settings: time 12.0 day
Procedure, shortened: (§2)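 Humanized MRGPRX1 mice, both sexes, 2–3 months old, 20–30 g, sciatic nerve CCI. Given 100 mg/kg orally (n=4–5/group, vehicle comparator). Heat withdrawal latency by Hargreaves test on days 12 and 26 post-CCI, compared with pre-drug and vehicle; two-way mixed-model ANOVA with Bonferroni test, mean + SD.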

[7] = Tmax in CD1 mouse brain at 100 mg/kg, po measured upto 6 hrs by LC-MS/MS analysis; format: ADME, organism-based; settings: in vivo; procedure, shortened: as §1
[8] = Tmax in CD1 mouse plasma at 100 mg/kg, po measured upto 6 hrs by LC-MS/MS analysis; format: ADME, organism-based; settings: in vivo; procedure, shortened: as §1
[9] = Metabolic stability in human microsome assessed as compound remaining measured after 30 min in presence of NADPH regenerating system by LC-MS/MS analysis; format: ADME, Liver; settings: microsomes, 0.5 h
[10] = Tmax in CD1 mouse spinal cord at 100 mg/kg, po measured upto 6 hrs by LC-MS/MS analysis; format: ADME, organism-based; settings: in vivo; procedure, shortened: as §1
Mus musculus [11] = experiment: Analgesic activity in mouse model of sciatic nerve chronic constriction injury-induced neuropathic pain assessed as increase in ipsilateral paw withdrawal latency at 100 mg/kg, po measured at 2 hrs post drug on day 26 post injury by Hargreaves test; format: functional, organism-based; procedure, shortened: as §2
[12] = biological target: T1, Mas-related G-protein coupled receptor member X2 (Homo sapiens) (UniProt Q96LB1); experiment: Positive allosteric modulator activity at human MRGPRX2 transfected in HEK293 cells at 5 uM in presence of C48/80 by Fluo-4 AM-based FLIPR assay; format: cell-based
T1 sequence (whole entry): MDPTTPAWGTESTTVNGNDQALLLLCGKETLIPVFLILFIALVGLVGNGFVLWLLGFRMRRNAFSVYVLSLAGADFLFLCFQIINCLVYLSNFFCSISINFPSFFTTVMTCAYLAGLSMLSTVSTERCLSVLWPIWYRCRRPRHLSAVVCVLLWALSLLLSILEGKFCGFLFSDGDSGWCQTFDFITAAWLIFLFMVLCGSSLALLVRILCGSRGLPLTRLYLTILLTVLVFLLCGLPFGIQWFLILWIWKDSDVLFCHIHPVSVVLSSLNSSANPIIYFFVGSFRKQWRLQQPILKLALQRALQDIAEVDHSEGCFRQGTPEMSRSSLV
Procedure, shortened: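 MRGPRX2 stably expressed in HEK293 cells; compound tested with an EC20 level of the orthosteric agonist C48/80, calcium response detected with Fluo-4 AM.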

Mus musculus [13] = experiment: Analgesic activity in mouse model of sciatic nerve chronic constriction injury-induced neuropathic pain assessed as increase in contralateral paw withdrawal latency at 100 mg/kg, po measured at 2 hrs post drug on day 26 post injury by Hargreaves test; format: functional, organism-based; procedure, shortened: as §2
[14] = biological target: T2, Mas-related G-protein coupled receptor member X1 (Homo sapiens, UniProt Q96LB2); experiment: Agonist activity at human MRGPRX1 expressed in HEK293 cells upto 100 uM in absence of BAM8-22 by Fluo-dye based FLIPR assay; format: functional, cell-based; settings: dose microM <=100
T2 sequence (Q96LB2 whole entry): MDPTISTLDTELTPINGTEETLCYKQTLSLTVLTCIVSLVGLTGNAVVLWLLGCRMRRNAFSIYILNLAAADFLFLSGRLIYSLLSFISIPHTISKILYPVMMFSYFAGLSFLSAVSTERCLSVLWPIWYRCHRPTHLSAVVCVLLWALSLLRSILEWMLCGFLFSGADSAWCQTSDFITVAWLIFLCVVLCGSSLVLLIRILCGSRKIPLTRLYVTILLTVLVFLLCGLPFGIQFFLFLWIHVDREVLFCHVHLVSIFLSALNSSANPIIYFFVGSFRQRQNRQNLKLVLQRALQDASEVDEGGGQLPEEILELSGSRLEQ
Procedure, shortened: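 Human MRGPRX1 stably expressed in HEK293 cells, 25,000 cells/well, 2 days. Loaded with 2 µM Fluo-4 AM and 1% Trypan Red in HBSS for 50 min at 37°C, then 10 min at room temperature. Serially diluted compound in HBSS added; FLIPR imaging 2 min, signal taken as maximum minus minimum fluorescence.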

[15] = biological target: T2, Mas-related G-protein coupled receptor member X1; experiment: Positive allosteric modulator activity at human MRGPRX1 transfected in HEK293 cells assessed as maximal efficacy in presence of BAM8-22 by Fulo4AM dye based FLIPR assay relative to control; format: cell-based; settings: filed as positive allosteric modulator
[16] = Ratio of AUClast in CD1 mouse spinal cord to plasma at 100 mg/kg, po measured upto 6 hrs by LC-MS/MS analysis; format: ADME, organism-based; procedure, shortened: as §1
[17] = Acute toxicity in mouse expressing MRGPRX1 assessed as itching by measuring spontaneous scratching bouts at 100 mg/kg, po measured upto 1 hr; format: organism-based; settings: in vivo
Procedure, shortened: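 Awake, free-moving humanized MRGPRX1 mice (human MRGPRX1 expressed in nociceptive DRG neurons in place of murine MrgprC11) were dosed orally at 100 mg/kg. Spontaneous behaviour was video-recorded for 0–1 h after dosing, and scratch bouts were counted and compared with vehicle-treated mice.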

[18] = Metabolic stability in human microsome assessed as compound remaining measured after 60 min in presence of NADPH regenerating system by LC-MS/MS analysis; format: ADME, Liver; settings: microsomes, 1 h
Mus musculus [19] = experiment: Analgesic activity in mouse model of sciatic nerve chronic constriction injury-induced neuropathic pain assessed as increase in ipsilateral paw withdrawal latency at 100 mg/kg, po measured at 1 and 2 hrs on day 12 post injury by Hargreaves test; format: functional, organism-based; settings: time 12.0 day; procedure, shortened: as §2
hERG (KCNH2) = hERG (KCNH2) (Homo sapiens, UniProt Q12809); experiment: Inhibition of hERG at 10 uM relative to control; format: toxicity
Sequence of hERG (KCNH2) (Q12809 whole entry): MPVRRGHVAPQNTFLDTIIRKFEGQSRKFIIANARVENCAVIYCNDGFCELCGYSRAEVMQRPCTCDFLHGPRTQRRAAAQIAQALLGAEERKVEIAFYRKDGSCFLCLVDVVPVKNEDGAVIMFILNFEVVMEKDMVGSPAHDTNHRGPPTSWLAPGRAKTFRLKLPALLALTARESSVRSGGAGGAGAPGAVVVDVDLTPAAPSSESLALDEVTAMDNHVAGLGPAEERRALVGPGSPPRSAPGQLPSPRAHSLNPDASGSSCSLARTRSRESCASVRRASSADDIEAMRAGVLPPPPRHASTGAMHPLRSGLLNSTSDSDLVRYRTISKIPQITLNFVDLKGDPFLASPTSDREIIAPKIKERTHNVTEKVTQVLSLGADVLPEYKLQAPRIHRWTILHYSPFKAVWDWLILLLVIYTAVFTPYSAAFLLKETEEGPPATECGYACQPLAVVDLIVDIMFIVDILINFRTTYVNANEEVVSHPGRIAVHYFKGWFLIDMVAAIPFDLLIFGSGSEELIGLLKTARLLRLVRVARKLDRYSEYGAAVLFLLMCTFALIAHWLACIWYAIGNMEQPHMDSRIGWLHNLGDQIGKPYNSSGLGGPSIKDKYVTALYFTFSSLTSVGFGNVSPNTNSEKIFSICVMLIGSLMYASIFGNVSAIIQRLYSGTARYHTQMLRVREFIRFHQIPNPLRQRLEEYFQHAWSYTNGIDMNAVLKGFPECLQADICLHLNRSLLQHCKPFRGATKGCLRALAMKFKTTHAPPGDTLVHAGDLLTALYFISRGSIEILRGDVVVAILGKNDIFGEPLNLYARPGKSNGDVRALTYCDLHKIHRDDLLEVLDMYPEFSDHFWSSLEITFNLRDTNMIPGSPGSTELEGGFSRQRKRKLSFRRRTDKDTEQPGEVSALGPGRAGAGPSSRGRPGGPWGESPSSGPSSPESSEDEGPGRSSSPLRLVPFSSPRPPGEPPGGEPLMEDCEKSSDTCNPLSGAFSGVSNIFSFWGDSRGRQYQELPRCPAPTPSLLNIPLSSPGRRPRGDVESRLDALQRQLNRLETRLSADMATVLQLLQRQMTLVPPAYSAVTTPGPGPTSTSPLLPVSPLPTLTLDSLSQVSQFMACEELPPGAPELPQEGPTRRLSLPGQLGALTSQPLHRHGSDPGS

[20] = biological target: T2, Mas-related G-protein coupled receptor member X1; experiment: Positive allosteric modulator activity at human MRGPRX1 transfected in HEK293 cells in presence of BAM8-22 by Fulo4AM dye based FLIPR assay; format: cell-based
[21] = Drug metabolism in human liver microsomes assessed as CYP450 mediated oxidation of parent compound measured after 60 mins by UPLC analysis; format: ADME, Microsome; settings: 1 h

| Compound | Stability [1] | Stability [3] | Stability [9] | Emax [15] | Stability [18] | EC50 [20] | also measured |
| --- | --- | --- | --- | --- | --- | --- | --- |
| CC(C)(C)c1sc2ncnc(Oc3ccccc3OC(F)(F)F)c2c1-c1ccc(Cl)c(Cl)c1 | 25% | 58% | > 95% | 114% | > 95% |  | Activity [2]: Non-Toxic; Activity [4]: Non-Toxic; Kp at 6 h [5]: 2.2; Activity (Mus musculus [6]): inactive; Tmax [7]: 1 h; Tmax [8]: 1 h; Tmax [10]: 1 h; Activity (Mus musculus [11]): Active; Activity [12]: inactive; Activity (Mus musculus [13]): inactive; Activity [14]: inactive; Kp at 6 h [16]: 12.7; Activity [17]: Non-Toxic; Activity (Mus musculus [19]): Active; inhibition at 10 µM (hERG (KCNH2)): 50% |
| Cc1ccccc1Oc1ncnc2sc(C)c(C)c12 |  |  |  | 118% |  | 480 nM |  |
| Cc1csc2ncnc(Oc3ccccc3F)c12 |  |  |  | 94% |  | 1700 nM |  |
| Cc1cccc(Oc2ncnc3sc(C)c(C)c23)c1 |  |  |  | 40% |  | 25000 nM |  |
| Cc1sc2ncnc(Oc3ccccc3F)c2c1C | < 5% | < 5% | < 5% | 112% | < 5% | 220 nM | Drug metabolism [21]: Metabolite_Detected |
| Cc1sc2ncnc(Oc3cccc(F)c3)c2c1C |  |  |  | 55% |  | 30000 nM |  |
| CC(C)(C)c1sc2ncnc(Oc3ccccc3F)c2c1-c1ccccc1 | < 5% | 14% |  | 95% | 78% | 340 nM |  |
| CC(C)(C)c1cc2c(Oc3ccccc3F)ncnc2s1 | < 5% | < 5% | 75% | 105% | 61% | 320 nM |  |
| Fc1ccccc1Oc1ncnc2scc(C(F)(F)F)c12 | < 5% | < 5% | 40% | 94% | < 5% | 2100 nM |  |
| Cc1sc2ncnc(Oc3cccc(C(F)(F)F)c3)c2c1C |  |  |  |  |  | > 100000 nM |  |
| Cc1sc2ncnc(Oc3ccccc3C(F)(F)F)c2c1C |  |  |  | 95% |  | 520 nM |  |
| CC(C)(C)c1sc2ncnc(Oc3ccccc3F)c2c1-c1ccc(F)cc1 | < 5% | 7% | > 95% | 145% | 88% |  |  |
| Fc1ccccc1Oc1ncnc2sccc12 |  |  |  | 95% |  | 4200 nM |  |
| CC(C)(C)c1sc2ncnc(Oc3ccccc3OC(F)(F)F)c2c1-c1ccc(F)cc1 | 5% | 28% | > 95% | 143% | > 95% | 230 nM |  |
| Cc1sc2ncnc(Oc3ccc(F)cc3)c2c1C |  |  |  | 83% |  | 1100 nM |  |
| Cc1cc2c(Oc3ccccc3F)ncnc2s1 |  |  |  | 90% |  | 1500 nM |  |
| Cc1sc2ncnc(Oc3ccc(C(F)(F)F)cc3)c2c1C |  |  |  |  |  | > 100000 nM |  |
| Cc1ccc(Oc2ncnc3sc(C)c(C)c23)cc1 |  |  |  | 88% |  | 2700 nM |  |
| Cc1ccccc1Oc1ncnc2sccc12 |  |  |  | 88% |  | 14500 nM |  |
| Cc1sc2ncnc(Oc3ccccc3)c2c1C |  |  |  | 89% |  | 1600 nM |  |
